The text below walks through data of ChEMBL document CHEMBL5380865, “Linearization of the Brevicidine and Laterocidine Lipopeptides Yields Analogues That Retain Full Antibacterial Activity” (J Med Chem, 2023).

Where a SMILES comes first, the peptide text is derived from it. Bridges are numbered along the chain shown (N, C = ends). [ ]: non-standard residue; d: D form. The star is where a group is joined. ξ: configuration not given here. Octanoyl(7-Me) = CC(C)CCCCCC(=O)*; Hexanoyl(4ξ-Me) = CCC(C)CCC(=O)*; dOrn = NCCC[C@@H](N)C(=O)O; Orn = NCCC[C@H](N)C(=O)O; OAll = C=CCO*

This data set can be described thus: Hemolytic activity in sheep red blood cell assessed as hemolysis at 1 to 128 ug/ml incubated for 1 hrs relative to control. Type of data set: toxicity, cell-based, Ovis aries, Erythrocyte. The settings on record: sheep red blood cells (erythrocytes), at 1 to 128 µg/mL, dose 1-128 µg/ml, read-out: Activity. Put shortly: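 Defibrinated sheep erythrocytes washed five times in PBS with 0.002% Tween20 and normalized so the Triton control reads 2.5–3.0 at 415 nm. Mixed 1:1 with compound serial dilutions (128–1 μg/mL) and incubated 1 h at 37 °C, 500 rpm. Supernatant A415 is background-corrected with buffer and expressed as percent of 0.1% Triton X-100 (final). Run in triplicate.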
As for `CC(C)CCCCCC(=O)N[C@H](CO)C(=O)N[C@H](Cc1ccc(O)cc1)C(=O)N[C@H](Cc1c[nH]c2ccccc12)C(=O)N[C@H](CCCN)C(=O)N[C@@H](CCCN)C(=O)NCC(=O)N[C@H](CCCN)C(=O)N[C@@H](Cc1c[nH]c2ccccc12)C(N)=O` ({Octanoyl(7-Me)}-[dS][dY][dW][dOrn][Orn]G[dOrn]W-NH2), the hemolysis at 1 h is below 0.1%.
Turning to `CCC(C)CCC(=O)N[C@H](CC(N)=O)C(=O)N[C@H](Cc1ccc(O)cc1)C(=O)N[C@H](Cc1c[nH]c2ccccc12)C(=O)N[C@H](CCCN)C(=O)N[C@@H](CCCN)C(=O)NCC(=O)N[C@H](CCCN)C(=O)N[C@@H](Cc1c[nH]c2ccccc12)C(=O)N[C@H](C(=O)N[C@H](C(=O)NCC(=O)N[C@@H](CO)C(N)=O)[C@@H](C)CC)[C@@H](C)O` (stereo not given in full) ({Hexanoyl(4ξ-Me)}-[dN][dY][dW][dOrn][Orn]G[dOrn]WTIGS-NH2), the hemolysis at 1 h was below 0.1%.
With `CC[C@H](C)[C@H](NC(=O)[C@@H](NC(=O)[C@H](Cc1c[nH]c2ccccc12)NC(=O)[C@@H](CCCN)NC(=O)CNC(=O)[C@H](CCCN)NC(=O)[C@@H](CCCN)NC(=O)[C@@H](Cc1c[nH]c2ccccc12)NC(=O)[C@@H](Cc1ccc(O)cc1)NC(=O)[C@@H](CO)NC(=O)CCCCCC(C)C)[C@@H](C)O)C(=O)N[C@@H](CC(N)=O)C(=O)NCC(N)=O` ({Octanoyl(7-Me)}-[dS][dY][dW][dOrn][Orn]G[dOrn]WTING-NH2), the hemolysis at 1 h was below 0.1%.
`CC[C@H](C)[C@H](NC(=O)[C@@H](NC(=O)[C@H](Cc1c[nH]c2ccccc12)NC(=O)[C@@H](CCCN)NC(=O)CNC(=O)[C@H](CCCN)NC(=O)[C@@H](CCCN)NC(=O)[C@@H](Cc1c[nH]c2ccccc12)NC(=O)[C@@H](Cc1ccc(O)cc1)NC(=O)[C@@H](CO)NC(=O)CCCCCC(C)C)[C@@H](C)O)C(=O)N[C@@H](CC(N)=O)C(=O)NCC(=O)NCC(N)=O` ({Octanoyl(7-Me)}-[dS][dY][dW][dOrn][Orn]G[dOrn]WTINGG-NH2): the hemolysis at 1 h is below 0.1%.
For `CC[C@H](C)[C@H](NC(=O)[C@H](Cc1ccccc1)NC(=O)[C@H](Cc1c[nH]c2ccccc12)NC(=O)[C@@H](CCCN)NC(=O)CNC(=O)[C@H](CCCN)NC(=O)[C@@H](CCCN)NC(=O)[C@@H](Cc1c[nH]c2ccccc12)NC(=O)[C@@H](Cc1ccc(O)cc1)NC(=O)[C@@H](CO)NC(=O)CCCCCC(C)C)C(=O)N[C@@H](CC(N)=O)C(=O)NCC(=O)NCC(N)=O` ({Octanoyl(7-Me)}-[dS][dY][dW][dOrn][Orn]G[dOrn]WFINGG-NH2), the hemolysis at 1 h stood at 0.6%.
Consider `CCC(C)CCC(=O)N[C@H](CC(N)=O)C(=O)N[C@H](Cc1ccc(O)cc1)C(=O)N[C@H](Cc1c[nH]c2ccccc12)C(=O)N[C@H](CCCN)C(=O)N[C@@H](CCCN)C(=O)NCC(=O)N[C@H](CCCN)C(=O)N[C@@H](Cc1c[nH]c2ccccc12)C(=O)N[C@H](C(=O)N[C@H](C(=O)NCC(=O)N[C@@H](CO)C(=O)O)[C@@H](C)CC)[C@@H](C)O` (stereo not given in full) ({Hexanoyl(4ξ-Me)}-[dN][dY][dW][dOrn][Orn]G[dOrn]WTIGS-OH), for which the hemolysis at 1 h was below 0.1%.
As for `CC[C@H](C)[C@H](NC(=O)[C@@H](NC(=O)[C@H](Cc1c[nH]c2ccccc12)NC(=O)[C@@H](CCCN)NC(=O)CNC(=O)[C@H](CCCN)NC(=O)[C@@H](CCCN)NC(=O)[C@@H](Cc1c[nH]c2ccccc12)NC(=O)[C@@H](Cc1ccc(O)cc1)NC(=O)[C@@H](CO)NC(=O)CCCCCC(C)C)[C@@H](C)O)C(=O)N[C@@H](CC(N)=O)C(=O)NCC(=O)NCC(=O)O` ({Octanoyl(7-Me)}-[dS][dY][dW][dOrn][Orn]G[dOrn]WTINGG-OH), the hemolysis at 1 h was below 0.1%.
The figure for `CCC(C)CCC(=O)N[C@H](CC(N)=O)C(=O)N[C@H](Cc1ccc(O)cc1)C(=O)N[C@H](Cc1c[nH]c2ccccc12)C(=O)N[C@H](CCCN)C(=O)N[C@@H](CCCN)C(=O)NCC(=O)N[C@H](CCCN)C(=O)N[C@@H](Cc1c[nH]c2ccccc12)C(=O)N[C@H](C(=O)N[C@H](C(N)=O)[C@@H](C)CC)[C@@H](C)O` (stereo not given in full) ({Hexanoyl(4ξ-Me)}-[dN][dY][dW][dOrn][Orn]G[dOrn]WTI-NH2) is below 0.1%.
With `CCC(C)CCC(=O)N[C@H](CC(N)=O)C(=O)N[C@H](Cc1ccc(O)cc1)C(=O)N[C@H](Cc1c[nH]c2ccccc12)C(=O)N[C@H](CCCN)C(=O)N[C@@H](CCCN)C(=O)NCC(=O)N[C@H](CCCN)C(=O)N[C@@H](Cc1c[nH]c2ccccc12)C(=O)N[C@H](C(N)=O)[C@@H](C)O` (stereo not given in full) ({Hexanoyl(4ξ-Me)}-[dN][dY][dW][dOrn][Orn]G[dOrn]WT-NH2), the hemolysis at 1 h is below 0.1%.
As for `CCC(C)CCC(=O)N[C@H](CC(N)=O)C(=O)N[C@H](Cc1ccc(O)cc1)C(=O)N[C@H](Cc1c[nH]c2ccccc12)C(=O)N[C@H](CCCN)C(=O)N[C@@H](CCCN)C(=O)NCC(=O)N[C@H](CCCN)C(=O)N[C@@H](Cc1c[nH]c2ccccc12)C(N)=O` (stereo not given in full) ({Hexanoyl(4ξ-Me)}-[dN][dY][dW][dOrn][Orn]G[dOrn]W-NH2), the hemolysis at 1 h was below 0.1%.
With `C=CCOC(=O)CC[C@H](NC(=O)[C@H](Cc1c[nH]c2ccccc12)NC(=O)[C@@H](CCCN)NC(=O)CNC(=O)[C@H](CCCN)NC(=O)[C@@H](CCCN)NC(=O)[C@@H](Cc1c[nH]c2ccccc12)NC(=O)[C@@H](Cc1ccc(O)cc1)NC(=O)[C@@H](CO)NC(=O)CCCCCC(C)C)C(=O)N[C@H](C(=O)N[C@@H](CC(N)=O)C(=O)NCC(=O)NCC(N)=O)[C@@H](C)CC` ({Octanoyl(7-Me)}-[dS][dY][dW][dOrn][Orn]G[dOrn]WE(OAll)INGG-NH2), the hemolysis at 1 h was below 0.1%.
Take `CC[C@H](C)[C@H](NC(=O)[C@H](CC(C)C)NC(=O)[C@H](Cc1c[nH]c2ccccc12)NC(=O)[C@@H](CCCN)NC(=O)CNC(=O)[C@H](CCCN)NC(=O)[C@@H](CCCN)NC(=O)[C@@H](Cc1c[nH]c2ccccc12)NC(=O)[C@@H](Cc1ccc(O)cc1)NC(=O)[C@@H](CO)NC(=O)CCCCCC(C)C)C(=O)N[C@@H](CC(N)=O)C(=O)NCC(=O)NCC(N)=O` ({Octanoyl(7-Me)}-[dS][dY][dW][dOrn][Orn]G[dOrn]WLINGG-NH2): the hemolysis at 1 h was below 0.1%.
On to `CC[C@H](C)[C@H](NC(=O)[C@H](CO)NC(=O)[C@H](Cc1c[nH]c2ccccc12)NC(=O)[C@@H](CCCN)NC(=O)CNC(=O)[C@H](CCCN)NC(=O)[C@@H](CCCN)NC(=O)[C@@H](Cc1c[nH]c2ccccc12)NC(=O)[C@@H](Cc1ccc(O)cc1)NC(=O)[C@@H](CO)NC(=O)CCCCCC(C)C)C(=O)N[C@@H](CC(N)=O)C(=O)NCC(=O)NCC(N)=O` ({Octanoyl(7-Me)}-[dS][dY][dW][dOrn][Orn]G[dOrn]WSINGG-NH2), for which the hemolysis at 1 h is below 0.1%.
Then `CCC(C)CCC(=O)N[C@H](CC(N)=O)C(=O)N[C@H](Cc1ccc(O)cc1)C(=O)N[C@H](Cc1c[nH]c2ccccc12)C(=O)N[C@H](CCCN)C(=O)N[C@@H](CCCN)C(=O)NCC(=O)N[C@H](CCCN)C(=O)N[C@@H](Cc1c[nH]c2ccccc12)C(=O)N[C@@H]1C(=O)N[C@@H]([C@@H](C)CC)C(=O)NCC(=O)N[C@@H](CO)C(=O)O[C@@H]1C` (stereo not given in full) ({Hexanoyl(4ξ-Me)}-[dN][dY][dW][dOrn][Orn]G[dOrn]WTIGS; ester 9-C), with below 0.1%; and `CC[C@H](C)[C@H](NC(=O)[C@H](CC(N)=O)NC(=O)[C@H](Cc1c[nH]c2ccccc12)NC(=O)[C@@H](CCCN)NC(=O)CNC(=O)[C@H](CCCN)NC(=O)[C@@H](CCCN)NC(=O)[C@@H](Cc1c[nH]c2ccccc12)NC(=O)[C@@H](Cc1ccc(O)cc1)NC(=O)[C@@H](CO)NC(=O)CCCCCC(C)C)C(=O)N[C@@H](CC(N)=O)C(=O)NCC(=O)NCC(N)=O` ({Octanoyl(7-Me)}-[dS][dY][dW][dOrn][Orn]G[dOrn]WNINGG-NH2), with below 0.1%.
